This is an account of results in ChEMBL document CHEMBL1129519, “Optimal recognition of neutral endopeptidase and angiotensin-converting enzyme active sites by mercaptoacyldipeptides as a means to design potent dual inhibitors” (J Med Chem, 1996).

The target of one experiment is T1, Neprilysin (Oryctolagus cuniculus, UniProt P08049).
T1 sequence (P08049 whole entry): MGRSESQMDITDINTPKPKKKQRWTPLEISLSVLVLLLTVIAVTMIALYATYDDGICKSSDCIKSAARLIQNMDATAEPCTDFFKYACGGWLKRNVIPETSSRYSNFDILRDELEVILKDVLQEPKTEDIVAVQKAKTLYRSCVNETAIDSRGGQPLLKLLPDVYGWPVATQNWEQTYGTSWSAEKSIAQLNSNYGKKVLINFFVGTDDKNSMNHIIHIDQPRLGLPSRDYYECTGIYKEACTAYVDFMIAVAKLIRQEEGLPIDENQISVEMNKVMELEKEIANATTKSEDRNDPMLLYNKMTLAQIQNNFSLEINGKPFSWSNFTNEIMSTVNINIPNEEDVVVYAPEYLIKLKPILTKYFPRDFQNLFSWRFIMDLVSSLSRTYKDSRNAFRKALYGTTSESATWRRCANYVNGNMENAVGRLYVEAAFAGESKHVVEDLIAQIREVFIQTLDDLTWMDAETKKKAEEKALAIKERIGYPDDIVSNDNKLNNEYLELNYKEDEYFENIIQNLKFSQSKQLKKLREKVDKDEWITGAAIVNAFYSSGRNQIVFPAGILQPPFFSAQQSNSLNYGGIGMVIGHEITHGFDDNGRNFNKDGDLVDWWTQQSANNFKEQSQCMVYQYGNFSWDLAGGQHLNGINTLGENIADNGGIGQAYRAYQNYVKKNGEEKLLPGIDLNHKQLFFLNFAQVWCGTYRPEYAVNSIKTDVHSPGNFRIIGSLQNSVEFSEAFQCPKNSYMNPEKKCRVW
The experiment is described as follows: Inhibitory activity was tested against neutral endopeptidase. In a few lines:
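Rabbit kidney enzyme purified to homogeneity, 1 pmol/100 µL final, preincubated 15 min at 25 °C with or without rising inhibitor concentrations in 50 mM Tris-HCl pH 7.4. [3H]Tyr-D-Ala2-Leu-enkephalin then added to 20 nM final and run 30 min. Stopped with 0.5 M HCl, tritiated metabolites separated on polystyrene beads. IC50 as mean ± SEM of three independent determinations, each in triplicate.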

In experiment [1] the target is T2, Angiotensin-converting enzyme (Rattus norvegicus, UniProt P47820).
T2 sequence (P47820 whole entry): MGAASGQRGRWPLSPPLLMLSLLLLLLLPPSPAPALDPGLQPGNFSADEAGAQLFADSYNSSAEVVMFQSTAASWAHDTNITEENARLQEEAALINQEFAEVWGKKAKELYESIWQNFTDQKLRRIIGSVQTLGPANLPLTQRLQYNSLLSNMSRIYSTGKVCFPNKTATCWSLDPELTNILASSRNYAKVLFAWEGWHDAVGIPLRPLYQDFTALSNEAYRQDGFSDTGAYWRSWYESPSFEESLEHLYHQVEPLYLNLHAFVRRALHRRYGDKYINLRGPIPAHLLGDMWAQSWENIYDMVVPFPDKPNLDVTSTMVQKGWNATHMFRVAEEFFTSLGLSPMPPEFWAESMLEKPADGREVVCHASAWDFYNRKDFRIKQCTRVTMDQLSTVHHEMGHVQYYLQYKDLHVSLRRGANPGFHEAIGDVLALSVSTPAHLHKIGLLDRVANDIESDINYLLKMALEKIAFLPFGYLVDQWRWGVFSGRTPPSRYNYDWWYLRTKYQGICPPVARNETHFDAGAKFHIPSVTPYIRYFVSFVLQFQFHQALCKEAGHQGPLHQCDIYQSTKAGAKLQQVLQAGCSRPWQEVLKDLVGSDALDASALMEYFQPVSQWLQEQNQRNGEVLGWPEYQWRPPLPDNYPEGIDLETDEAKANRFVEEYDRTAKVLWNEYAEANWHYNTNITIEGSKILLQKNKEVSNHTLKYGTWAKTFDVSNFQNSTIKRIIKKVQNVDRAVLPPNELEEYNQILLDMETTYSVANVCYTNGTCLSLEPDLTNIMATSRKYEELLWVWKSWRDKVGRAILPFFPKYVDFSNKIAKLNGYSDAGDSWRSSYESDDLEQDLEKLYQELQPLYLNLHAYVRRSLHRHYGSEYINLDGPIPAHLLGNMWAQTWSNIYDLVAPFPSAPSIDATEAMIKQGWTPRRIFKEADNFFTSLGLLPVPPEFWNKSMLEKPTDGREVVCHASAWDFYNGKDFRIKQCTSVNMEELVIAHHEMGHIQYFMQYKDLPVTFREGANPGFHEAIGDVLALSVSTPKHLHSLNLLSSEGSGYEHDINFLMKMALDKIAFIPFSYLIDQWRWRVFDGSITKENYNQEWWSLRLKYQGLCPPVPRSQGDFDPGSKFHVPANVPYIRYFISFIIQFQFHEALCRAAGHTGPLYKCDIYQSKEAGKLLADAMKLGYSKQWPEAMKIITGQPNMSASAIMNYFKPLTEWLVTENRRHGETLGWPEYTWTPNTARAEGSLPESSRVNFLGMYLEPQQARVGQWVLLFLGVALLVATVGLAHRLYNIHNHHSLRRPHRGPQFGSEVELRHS
Nature of the experiment: Inhibitory activity against angiotensin I converting enzyme. In a few lines: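 Rat testis enzyme purified to homogeneity, 0.02 pmol/100 µL final, preincubated 15 min at 37 °C with varied inhibitor levels in 50 mM Tris-HCl pH 8.0. N-Cbz-Phe-His-Leu then added to 0.05 mM final and run 15 min. Stopped with 2 M NaOH, His-Leu measured fluorimetrically (ex 365, em 495 nm) against a His-Leu calibration curve. IC50 as mean ± SEM of three independent determinations, each in triplicate.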

In the case of `C=C(C)[C@@H]1CC[C@]2(C(=O)N[C@H](C(=O)O)[C@@H](C)CC)CC[C@]3(C)[C@H](CC[C@@H]4[C@@]5(C)CC[C@H](O)C(C)(C)[C@@H]5CC[C@]43C)[C@@H]12`, the results for the IC50 (against Neprilysin; in experiment [1]) were 5.5 nM and 6.3 nM, respectively.

On to `CC[C@@H](C)[C@H](S)C(=O)N[C@H](C(=O)N[C@@H](Cc1ccc(O)cc1)C(=O)O)C(C)c1ccccc1` (some centres undefined), for which the 50% inhibitory concentration (IC50) was 32 nM at Neprilysin and 33 nM in experiment [1].

For `CC[C@H](C)[C@H](S)C(=O)N[C@H](C(=O)N[C@@H](Cc1ccc(O)cc1)C(=O)O)C(C)C`, the results for the IC50 (against Neprilysin; in experiment [1]) were 5.3 nM and 1.9 nM, respectively.

As for `CC[C@H](C)[C@H](NC(=O)[C@@H](S)C(C)C)C(=O)N1C(C(=O)O)CC2CCCCC21` (some centres undefined), the figures for the IC50 (against Neprilysin; in experiment [1]) were 175 nM and 28 nM, respectively.

Consider `CC[C@H](C)[C@H](NC(=O)[C@@H](S)c1ccccc1)C(=O)N[C@@H](Cc1ccc(O)cc1)C(=O)O`, for which the IC50 against Neprilysin came to 4.5 nM; in experiment [1], 3.5 nM.

For the compound `CC[C@H](C)[C@H](S)C(=O)N[C@@H](Cc1ccccc1)C(=O)N[C@@H](Cc1ccc(O)cc1)C(=O)O`, the IC50 against Neprilysin came to 3.5 nM; in experiment [1] it was 10 nM.

`CC(C)C[C@H](NC(=O)[C@@H](S)Cc1ccccc1)C(=O)N[C@@H](Cc1ccc(O)cc1)C(=O)O`: the IC50 was determined as 2.2 nM on Neprilysin and 3 nM in experiment [1].

As for `CC(C)(NC(=O)[C@@H](S)CCc1ccccc1)C(=O)N1CCCC1C(=O)O` (some centres undefined), the results for the IC50 (on Neprilysin; in experiment [1]) were 46 nM and 1.6 nM, respectively.

In the case of `O=C(O)[C@H](Cc1ccccc1)NC(=O)[C@@H](S)Cc1ccccc1`, the IC50 against Neprilysin was 23 nM; in experiment [1] it was 44 nM.

With `CC[C@H](C)[C@H](NC(=O)[C@@H](S)Cc1ccccc1)C(=O)N[C@@H](Cc1ccc(O)cc1)C(=O)O`, the values for the IC50 (at Neprilysin; in experiment [1]) were 3 nM and 2.5 nM, respectively.

In the case of `O=C(O)[C@H](Cc1ccc(O)cc1)NC(=O)[C@H](Cc1ccccc1)NC(=O)[C@@H](S)CCc1ccccc1`, the values for the IC50 (against Neprilysin; in experiment [1]) were 20 nM and 1.5 nM, respectively.

Regarding `C[C@H](NC(=O)[C@@H](S)Cc1ccccc1)C(=O)N1CCCC1`, the IC50 came out at 22 nM on Neprilysin and 150 nM in experiment [1].

`C[C@H](NC(=O)[C@@H](S)Cc1ccccc1)C(=O)O`: the results for the IC50 (on Neprilysin; in experiment [1]) were 4 nM and 40 nM, respectively.

As to `CC[C@@H](C)[C@H](NC(=O)[C@@H](S)c1ccccc1)C(=O)N1CCCC1C(=O)O` (some centres undefined), the IC50 at Neprilysin is 130 nM; in experiment [1] it was 28 nM.

As to `CC[C@@H](C)[C@H](NC(=O)[C@@H](S)Cc1ccccc1)C(=O)N1CCCC1C(=O)O` (some centres undefined), the values for the IC50 (at Neprilysin; in experiment [1]) were 24 nM and 1.7 nM, respectively.

For the compound `C[C@H](NC(=O)[C@@H](S)Cc1ccccc1)C(=O)N1C(C(=O)O)CC2CCCCC21` (some centres undefined), the IC50 is 5.3 nM at Neprilysin and 0.4 nM in experiment [1].

In the case of `O=C(O)[C@H](Cc1c[nH]c2ccccc12)NC(=O)[C@H](Cc1ccccc1)NC(=O)[C@@H](S)Cc1ccccc1`, the concentration for half-maximal inhibition (IC50) stood at 50 nM on Neprilysin and 7.9 nM in experiment [1].

As to `CC(C)[C@H](NC(=O)[C@@H](S)Cc1ccccc1)C(=O)N[C@@H](Cc1ccc(O)cc1)C(=O)O`, the results for the IC50 (against Neprilysin; in experiment [1]) were 3.6 nM and 4 nM, respectively.

`CC[C@H](C)[C@H](S)C(=O)N[C@H](C(=O)N1CCC[C@H]1C(=O)O)C(C)C`: the concentration for half-maximal inhibition (IC50) was found to be 190 nM against Neprilysin and 0.58 nM in experiment [1].

For the compound `C[C@H](NC(=O)[C@H](Cc1ccccc1)NC(=O)CS)C(=O)O`, the IC50 stood at 14 nM against Neprilysin and 220 nM in experiment [1].

In the case of `O=C(O)[C@H](Cc1cccc2ccccc12)NC(=O)[C@H](Cc1ccccc1)NC(=O)[C@@H](S)Cc1ccccc1`, the IC50 at Neprilysin is 120 nM; in experiment [1], 50 nM.

For `CC[C@@H](C)[C@H](NC(=O)[C@@H](S)C(C)C)C(=O)N[C@@H](Cc1ccc(O)cc1)C(=O)O`, the results for the IC50 (on Neprilysin; in experiment [1]) were 1.4 nM and 0.26 nM, respectively.

On to `CC[C@@H](C)[C@H](NC(=O)[C@@H](S)C(C)OCc1ccccc1)C(=O)N[C@@H](Cc1ccc(O)cc1)C(=O)O` (some centres undefined), for which the IC50 was determined as 4.1 nM at Neprilysin and 7.1 nM in experiment [1].

In the case of `CC[C@H](C)[C@H](S)C(=O)N[C@@H](C)C(=O)N1c2ccccc2CC1C(=O)O` (some centres undefined), the IC50 at Neprilysin is 180 nM; in experiment [1], 3.3 nM.

Consider `O=C(O)[C@H](CSCc1ccccc1)NC(=O)[C@H](Cc1ccccc1)NC(=O)[C@@H](S)Cc1ccccc1`, for which the IC50 turned out to be 40 nM against Neprilysin and 14 nM in experiment [1].

Turning to `O=C(O)[C@H](Cc1ccc(O)cc1)NC(=O)[C@H](Cc1ccccc1)NC(=O)[C@@H](S)Cc1ccccc1`, the IC50 turned out to be 2.9 nM at Neprilysin and 5.6 nM in experiment [1].

On to `O=C(NC1(C(=O)O)CCCC1)[C@H](Cc1ccccc1)NC(=O)[C@@H](S)Cc1ccccc1`, for which the IC50 against Neprilysin is 45 nM; in experiment [1], 30 nM.

On to `CC(C)[C@H](NC(=O)[C@@H](S)CCc1ccccc1)C(=O)N[C@@H](Cc1ccc(O)cc1)C(=O)O`, for which the half-inhibitory concentration (IC50) is 10 nM on Neprilysin and 1.6 nM in experiment [1].

For `CC(OCc1ccccc1)[C@H](NC(=O)[C@@H](S)Cc1ccccc1)C(=O)N[C@@H](Cc1ccc(O)cc1)C(=O)O` (some centres undefined), the IC50 against Neprilysin was found to be 100 nM; in experiment [1] it was 34 nM.

In the case of `C[C@H](NC(=O)[C@@H](S)Cc1ccccc1)C(=O)N1CCCCC1C(=O)O` (some centres undefined), the IC50 against Neprilysin stood at 9.5 nM; in experiment [1], 1.6 nM.

Turning to `O=C(O)[C@H](COCc1ccccc1)NC(=O)[C@H](Cc1ccccc1)NC(=O)[C@@H](S)Cc1ccccc1`, the values for the IC50 (against Neprilysin; in experiment [1]) were 50 nM and 12 nM, respectively.

As to `CC(c1ccccc1)[C@H](S)C(=O)N[C@H](C(=O)N1CCCC[C@H]1C(=O)O)C(C)C` (some centres undefined), the IC50 against Neprilysin came to 180 nM; in experiment [1], 110 nM.

Regarding `O=C(O)C1CCCN1C(=O)[C@H](Cc1ccccc1)NC(=O)[C@@H](S)Cc1ccccc1` (some centres undefined), the figures for the IC50 (against Neprilysin; in experiment [1]) were 30 nM and 1.1 nM, respectively.

Regarding `C[C@H](NC(=O)[C@@H](S)Cc1ccccc1)C(=O)N1CCC[C@H]1C(=O)O`, the IC50 worked out at 3.8 nM against Neprilysin and 0.3 nM in experiment [1].

Turning to `C[C@H](NC(=O)[C@@H](S)CCc1ccccc1)C(=O)N1CCCC1C(=O)O` (some centres undefined), the IC50 against Neprilysin was 20 nM; in experiment [1], 0.35 nM.

In the case of `CC(C)[C@H](NC(=O)[C@@H](S)Cc1ccccc1)C(=O)N1CC(O)CC1C(=O)O` (some centres undefined), the values for the IC50 (on Neprilysin; in experiment [1]) were 63 nM and 100 nM, respectively.

Take `C[C@H](NC(=O)[C@H](S)Cc1ccccc1)C(=O)N1CCC[C@H]1C(=O)O`: the results for the IC50 (at Neprilysin; in experiment [1]) were 1.3 nM and 25 nM, respectively.

What is called IC50 is the concentration at which inhibition is half-maximal.
